Consider 9 compounds from ChEMBL document CHEMBL4673221, “Furanoflavones pongapin and lanceolatin B blocks the cell cycle and induce senescence in CYP1A1-overexpressing breast cancer cells” (Bioorg Med Chem, 2018).

The IC50 is the midpoint of a concentration-inhibition curve. In general, inhibition refers to the change of the read-out against control, counted positive when it falls. What is called EC50 is the concentration needed to bring the measured effect to its halfway point.

The target in series [1] is T1, Cytochrome P450 1A1 (Homo sapiens, UniProt P04798).
T1 sequence (P04798 whole entry): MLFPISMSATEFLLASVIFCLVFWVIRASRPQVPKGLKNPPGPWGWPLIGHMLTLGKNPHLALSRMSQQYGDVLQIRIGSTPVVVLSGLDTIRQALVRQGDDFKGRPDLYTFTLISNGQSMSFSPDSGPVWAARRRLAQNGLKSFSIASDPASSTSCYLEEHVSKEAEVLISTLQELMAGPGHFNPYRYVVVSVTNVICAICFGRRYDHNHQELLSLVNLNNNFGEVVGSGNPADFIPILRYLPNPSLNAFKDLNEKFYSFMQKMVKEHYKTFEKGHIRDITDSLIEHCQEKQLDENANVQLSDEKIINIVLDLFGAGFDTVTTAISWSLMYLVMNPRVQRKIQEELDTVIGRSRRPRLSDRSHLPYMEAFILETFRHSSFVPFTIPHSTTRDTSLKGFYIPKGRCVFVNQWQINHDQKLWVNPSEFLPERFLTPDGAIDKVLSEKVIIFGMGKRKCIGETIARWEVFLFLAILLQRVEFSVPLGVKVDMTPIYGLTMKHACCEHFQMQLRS
Nature of the series: Inhibition of human CYP1A1 expressed in HEK293 cells assessed as reduction in CYP1A1 mediated […] induced-toxicity by measuring EC50 at 3 times of IC50 concentration by MTT assay relative to control. In kind it is cell-based. More on the design: scale not given: the % may be the effect or the level left. The method in brief: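 Adherent HEK293 cells transfected with pcDNA3.1/hCYP1A1 were exposed to B[a]P over 0.05–100 µM, with inhibitor at 3x its IC50 from the suspension HEK293-CYP1A1 assay. The EC50 of B[a]P for cell growth inhibition was derived. Cells transfected with empty plasmid were used for comparison. Values are mean and SD of three independent experiments.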
Background: Formazan colour is commonly taken as a measure of viable cells.

Series [2] concerns the target T2, Cytochrome P450 1B1 (Homo sapiens, UniProt Q16678).
T2 sequence (Q16678 whole entry): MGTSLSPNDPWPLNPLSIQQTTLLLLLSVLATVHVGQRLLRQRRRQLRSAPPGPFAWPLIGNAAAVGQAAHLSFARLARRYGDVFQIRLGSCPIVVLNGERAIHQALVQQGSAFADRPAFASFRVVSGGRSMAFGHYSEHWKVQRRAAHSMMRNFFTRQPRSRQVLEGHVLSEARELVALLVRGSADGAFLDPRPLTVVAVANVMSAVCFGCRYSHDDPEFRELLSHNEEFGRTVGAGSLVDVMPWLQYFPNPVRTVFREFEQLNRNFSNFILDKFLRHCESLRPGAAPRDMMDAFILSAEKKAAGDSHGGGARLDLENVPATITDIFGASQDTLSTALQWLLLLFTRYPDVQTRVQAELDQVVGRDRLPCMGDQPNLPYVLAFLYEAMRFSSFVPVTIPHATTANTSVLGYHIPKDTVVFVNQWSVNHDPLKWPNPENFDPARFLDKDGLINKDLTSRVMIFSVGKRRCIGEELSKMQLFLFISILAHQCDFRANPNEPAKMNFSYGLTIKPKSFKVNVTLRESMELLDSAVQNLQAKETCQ
Kind of series: Inhibition of human CYP1B1 expressed in human HEK293 cells using 7-ethoxyresorufin as substrate preincubated for 30 mins followed by substrate additon and measured after 60 mins by fluorescence based assay. The format is ADME, cell-based. The method in brief:
(§1)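 The assay used live recombinant human HEK293 cells grown in suspension, each cell line expressing a single CYP (CYP1A1 or CYP1B1). Percent inhibition was read at 10 μM, and IC50 values were determined. Values are mean ± SD of three independent experiments. Alpha-naphthoflavone served as the reference inhibitor.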

Series [3] has as its target T2, Cytochrome P450 1B1. Kind of series: Inhibition of human CYP1B1 expressed in sacchrosomes using 7-ethoxyresorufin as substrate by fluorescence based assay. The format is ADME. The method in brief: (§2)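 Enzymes were microsomal preparations isolated from recombinant baker's yeast (Sacchrosomes). Compounds were screened at 10 μM for percent inhibition, and IC50 values were also determined. Values are mean ± SD of three independent experiments. Alpha-naphthoflavone served as the positive control.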

Series [4] addresses T1, Cytochrome P450 1A1. Nature of the series: Inhibition of human CYP1A1 expressed in human HEK293 cells using 7-ethoxyresorufin as substrate preincubated for 30 mins followed by substrate additon and measured after 60 mins by fluorescence based assay. In kind it is cell-based. The method in brief:
as §1

In series [5] the target is T1, Cytochrome P450 1A1. Nature of the series: Inhibition of human CYP1A1 expressed in sacchrosomes using 7-ethoxyresorufin as substrate by fluorescence based assay. The method in brief:
as §2

Series [6] addresses T3, CYP1A1 (Homo sapiens, UniProt P04798).
T3 sequence (P04798 whole entry): T1 sequence (P04798 whole entry)
Nature of the series: Inhibition of human CYP1A1 expressed in human HEK293 cells at 10 uM using 7-ethoxyresorufin as substrate preincubated for 30 mins followed by substrate additon and measured after 60 mins by fluorescence based assay relative to control. In kind it is cell-based. To be noted: HEK293 cells expressing human CYP1A1, probe 7-ethoxyresorufin, time 90 min. The method in brief:
as §1

The target of series [7] is T3, CYP1A1. Nature of the series: Inhibition of human CYP1A1 expressed in sacchrosomes at 10 uM using 7-ethoxyresorufin as substrate by fluorescence based assay relative to control. To be noted: sacchrosomes expressing human CYP1A1, probe 7-ethoxyresorufin. The method in brief:
as §2

Series [8] relates to MCF7. Kind of series: Induction of cell cycle arrest in human MCF7 over expressing CYP1A cells assessed as accumulation at S phase incubated for 24 hrs by PI staining based flow cytometric analysis (reference value: 20.1%). The format is functional. On the technique in general: Flow cytometry measures light scatter and fluorescence of single cells or particles in a stream.

In series [9] the test system is MCF7. Nature of the series: Induction of cell cycle arrest in human MCF7 over expressing CYP1A cells assessed as accumulation at G0/G1 phase incubated for 24 hrs by PI staining based flow cytometric analysis (Rvb =54.3 %). In kind it is functional.
The test system of series [10] is MCF7. Kind of series: Antiproliferative activity against human MCF-7 cells overexpressing CYP1A1 assessed as reduction in cell viability. In kind it is functional, cell-based. The method in brief: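 MCF-7 cells transfected with pcDNA3.1/CYP1A1 and selected in G418 (1 mg/mL, then […]) to give the stable MCF7-1A1 line. CYP1A1 expression was confirmed by Western blot and 7-ethoxyresorufin enzyme assay. The line was subcloned repeatedly. The reported value is the EC50 for inhibition of proliferation.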

Series [11] deals with MCF7. Nature of the series: Induction of cell cycle arrest in human MCF7 over expressing CYP1A cells assessed as accumulation at G2/M phase incubated for 24 hrs by PI staining based flow cytometric analysis (reference value: 22.6%). The format is functional.
Series [12] has as its system MCF7. Kind of series: Cell cycle arrest in human MCF-7 cells over expressing CYP1A1 assessed as down regulation of CyclinD1 after 24 hrs by western blotting assay. In kind it is functional, cell-based. The method in brief: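 Cyclin D1 was detected by Western blot, with β-tubulin as loading control. Untreated cells served as control.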
(Immunoblotting shows a protein as a band on a membrane.)

The source made the active and inactive calls. The calls are words filed in the database; no cut-off is given here. Some results are limits rather than exact numbers.

Turning to `COc1c(C(=O)/C=C(\O)c2ccccc2)ccc2occc12` [PONGAMOL], the Activity in series [1] is reported as 73%. Also, the concentration for half-maximal inhibition (IC50) in [2] was found to be 4.5 µM; in [3] it was 3.9 µM; in series [4], 4.4 µM; in [5], 2.4 µM.
On to `O=c1cc(-c2cccc(O)c2)oc2c1ccc1occc12`, for which the IC50 was determined as 1.2 µM in series [2], 3.8 µM in series [3], 0.24 µM in series [4] and 0.69 µM in [5].
With `COc1c(-c2cc(-c3ccccc3)n(-c3ccc(C#N)cc3)n2)ccc2occc12`, the inhibition at 1 h, 10 µM in series [6] is over 84%. Also, the inhibition at 10 µM in series [7] was over 70%. For the same compound, in [1], the Activity came out at 91%. In addition, the IC50 in series [2] was 5.7 µM; in series [3] it was over 20 µM; in series [4], 0.49 µM; in [5] it was 0.28 µM.
Regarding `O=c1cc(-c2ccccc2)oc2c1ccc1ccccc12` [ALPHA-NAPHTHOFLAVONE], the results for the Activity in series [8], in [9] and in series [11] were 24.1%, 55.4% and 20.5%, respectively. The EC50 in [10] was over 20 µM. Further, the result in [12] was Active.
In turn, `COc1c(-c2cc(-c3ccccc3)nn2-c2ccc(C#N)cc2)ccc2occc12` came in with an inhibition at 1 h, 10 µM in series [6] of over 84%. Also, the inhibition at 10 µM in [7] is over 70%. Moreover, the IC50 was 25.5 µM in series [2], 6.2 µM in [3], 8.6 µM in series [4] and 6.8 µM in [5].
`COc1c(-c2cc(-c3ccccc3)nn2-c2ccccc2[N+](=O)[O-])ccc2occc12` had an inhibition at 10 µM in series [7] of 31.6%.
Consider `COc1c(C(=O)/C=C(\O)c2ccc3c(c2)OCO3)ccc2occc12` [OVALITENONE], for which the 50% inhibitory concentration (IC50) amounted to 1.5 µM in series [2], 0.6 µM in series [3], 0.48 µM in series [4] and 0.28 µM in [5].
The like results for `O=c1cc(-c2ccc3c(c2)OCO3)oc2c1ccc1occc12` [PONGAGLABRONE] were, in that order, 6.8 µM, 3.4 µM, 6.4 µM and 8.2 µM.
For the compound `COc1c(-c2ccccc2)oc2c(ccc3occc32)c1=O` [KARANJIN], the IC50 came out at 0.03 µM in series [2], 4.1 µM in series [3], 0.03 µM in series [4] and 2.7 µM in series [5].
